Only some compounds are listed: those with a hit (about 2.8% of all), similar ones and a draw of the others.
pPAFAH inh – pPAFAH enzyme inhibitors, primary screen, biochemical, fluorescence polarization, human | actives 1.5% (n = 330,000) | AID 463082, 2010 | inhibition, % at 3.39 µM | recombinant pPAFAH, FP-rhodamine probe fluorescence polarization | Platelet-activating factor acetylhydrolase (Homo sapiens), Q13093;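 active means inhibition above the mean inhibition across the screen plus 3 SD, cut at about 25% in these data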;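 further: inhibitors block binding of the rhodamine activity-based probe so polarization drops; 0% = enzyme with DMSO and 100% = wells lacking pPAFAH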
ARFGAP1 inh – inhibitors of rat ARFGAP1 GAP activity, primary screen, biochemical, fluorescence polarization, GDP tracer | actives 0.26% (n = 360,000) | inhibition, % at 16.5 µM | AID 651572, 2012 | Arfgap1-stimulated ARF1 GTP hydrolysis, GDP FP detection;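 active means inhibition above a per-plate limit, mean inhibition of low control wells plus 3 SD, cut at about 25% in these data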;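 further: 0% = DMSO wells with enzyme and 100% = wells lacking Arfgap1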
Target sequence (Q62848 1-136 limits assumed): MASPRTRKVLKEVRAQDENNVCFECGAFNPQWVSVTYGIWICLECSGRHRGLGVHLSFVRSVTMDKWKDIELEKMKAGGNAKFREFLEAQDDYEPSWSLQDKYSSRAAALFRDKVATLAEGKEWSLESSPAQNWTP
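System: truncated rat Arfgap1 GAP domain / Medium: HEPES-based buffer, pH 7.5 / Also added: N-terminally truncated human ARF1-GTP substrate / Incubation: enzyme reaction 120 min at 25 °C after 20 min preincubation / Measured by: FP of antibody-bound GDP Alexa 633 tracer, ex 620/em 688 nm / Replicates: singlicate, each compound tested once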
PAFAH1B2 inh – PAFAH1B2 enzyme inhibitors, primary screen, biochemical, fluorescence polarization, human; inhibition, % at 3.39 µM; recombinant PAFAH1B2, FP-rhodamine activity probe; actives 1.2% (n = 340,000); Platelet-activating factor acetylhydrolase IB subunit alpha2 (Homo sapiens), P68402; AID 492953, 2010;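 active means inhibition above the mean of all tested compounds plus 3 SD, cut at about 24% in these data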;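 further: 0% = enzyme with DMSO and 100% = wells lacking PAFAH1B2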
Target sequence (P68402 whole entry, looked up): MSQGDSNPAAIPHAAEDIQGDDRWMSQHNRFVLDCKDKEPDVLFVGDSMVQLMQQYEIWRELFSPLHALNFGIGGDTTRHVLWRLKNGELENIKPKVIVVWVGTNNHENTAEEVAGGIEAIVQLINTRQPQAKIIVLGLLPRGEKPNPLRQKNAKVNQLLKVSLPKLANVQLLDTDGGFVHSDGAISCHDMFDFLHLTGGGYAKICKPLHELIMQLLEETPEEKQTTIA
PAFAH2 inh – PAFAH2 enzyme inhibitors, primary screen, biochemical, fluorescence polarization, human. inhibition, % at 3.39 µM. recombinant PAFAH2, FP-rhodamine activity probe. actives 0.99% (n = 340,000);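 active means inhibition above the mean over all tested compounds plus 3 SD, cut at about 30% in these data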;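 further: inhibitors block probe labeling of enzyme so polarization drops; 0% = enzyme with DMSO and 100% = wells lacking PAFAH2 protein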
ASAP1 inh – inhibitors of human ASAP1 ArfGAP activity, primary screen, biochemical, fluorescence polarization; Arf-GAP with SH3 domain, ANK repeat and PH domain-containing protein 1 (Homo sapiens), …; ASAP1-stimulated ARF1 GTP hydrolysis, GDP FP detection; inhibition, % at 16.5 µM; actives 0.19% (n = 360,000); AID 624377, 2012; in the data active means inhibition above about 25%;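 further: 0% = vehicle with enzyme and substrate and 100% = no enzyme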
PAFAH1B3 inh – PAFAH1B3 enzyme inhibitors, primary screen, biochemical, fluorescence polarization, human | Platelet-activating factor acetylhydrolase IB subunit alpha1 (Homo sapiens), Q15102 | actives 0.28% (n = 340,000) | recombinant PAFAH1B3, FP-rhodamine probe | inhibition, % at 3.39 µM | AID 492972, 2010;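 active means inhibition above the screen-wide average of all tested compounds plus 3 SD, cut at about 25% in these data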;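 further: 0% = enzyme with DMSO only and 100% = wells lacking PAFAH1B3 protein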
Target sequence (Q15102 whole entry, looked up): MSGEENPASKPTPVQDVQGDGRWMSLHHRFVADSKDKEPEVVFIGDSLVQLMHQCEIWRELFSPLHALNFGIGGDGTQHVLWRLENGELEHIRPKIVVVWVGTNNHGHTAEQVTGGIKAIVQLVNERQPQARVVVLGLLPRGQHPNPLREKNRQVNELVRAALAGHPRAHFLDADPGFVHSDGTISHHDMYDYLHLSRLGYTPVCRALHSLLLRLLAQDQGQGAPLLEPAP
PAFAH2 confirm – PAFAH2 enzyme inhibitors, confirmation, biochemical, fluorescence polarization, human. actives 65% (n = 2,300). recombinant PAFAH2, FP-rhodamine activity probe. shares compounds with PAFAH2 inh. inhibition, % at 3.39 µM;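 active means mean inhibition over three repeats above a set limit taken from the earlier primary screen, cut at about 30% in these data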;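 further: inhibitor blocks binding of rhodamine activity probe so polarization falls; 0% = enzyme with DMSO and 100% = wells lacking PAFAH2 protein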
* hit, by the source's call; nt = not tested or not shown.

SMILES	pPAFAH inh	ARFGAP1 inh	PAFAH1B2 inh	PAFAH2 inh	ASAP1 inh	PAFAH1B3 inh	PAFAH2 confirm
CN(Cc1ccccc1)C(=O)c1ccc(NC(=O)Cc2ccc(NC(=O)C3CCCN(C(=O)C4CC4)C3)cc2)cc1 (centres undefined)	nt	4	-4	0	5	5	nt
CN(C(=O)c1cc(COc2c(F)cccc2F)on1)C1CCOC1 (centres undefined)	-3	4	3	4	5	0	nt
CCN(CC)S(=O)(=O)c1cc(NC(=O)COC(=O)c2ccc(NC(=O)CC#N)cc2)ccc1C	20	3	-9	51*	11	-21	50*
COc1ccc(S(=O)(=O)N2CCOCC2)cc1NC(=O)CCCSc1ccccc1	nt	4	nt	nt	0	nt	nt
COc1cccc(NC(=O)COC(=O)C2CCCCC2)c1	7	-2	7	82*	8	8	63*
C=CCN1/C(=C2/SC(=S)N(C)C2=O)Sc2ccccc21	4	nt	nt	nt	nt	nt	nt
Cc1ccc(C(=O)NCC(=O)NC2CCC(C)CC2)s1 (centres undefined)	2	-7	4	-1	-17	4	nt
OC[C@@H]1CN(Cc2cccs2)C[C@H](n2cnc3c(N4CCOCC4)ncnc32)O1	nt	-13	nt	nt	6	nt	nt
C#CCN(C[C@@H]1[C@@H](OC(=O)NC2CCCC2)[C@@H](OC(=O)NC2CCCC2)CN(C(=O)OC(C)C)N1C(=O)OC(C)C)S(=O)(=O)c1ccc(C)cc1	nt	2	nt	nt	5	nt	nt
O=C(COC(=O)CCC(=O)c1cccs1)NCCc1ccccc1	3	9	2	9	2	5	nt
COc1ccc(C/C(N)=N/OC(=O)c2cccs2)cc1	4	10	4	47*	-2	10	38*
CCC(C)(O)C(=O)N[C@H]1CCCN1C(=O)/C=C/c1ccccc1 (some centres undefined)	-2	9	2	3	15	2	nt
CC(C)Oc1ccc(C(=O)OCC(=O)NC(=O)NC2CCCC2)cc1	8	-6	1	41*	-4	2	34*
COc1ccc(N2CCN(S(=O)(=O)c3c(C(=O)N4CCOCC4)c(C)n(C)c3C)CC2)cc1	-4	1	4	-3	12	6	nt
CC(CCc1ccccc1)NC(=O)COC(=O)c1ccc(NC(=O)CC#N)cc1 (centres undefined)	-17	-5	3	54*	-12	-1	51*
COc1cc(/C=C2\SC(=O)N(c3ccccc3Cl)C2=O)cc([N+](=O)[O-])c1O	nt	7	14	36*	7	20	23
Cc1ccc2nc(N/C(=N/S(=O)(=O)c3ccc(F)cc3F)c3ccccc3)sc2c1	0	-7	3	12	8	6	nt
O=C(COC(=O)C1=COCCO1)NC1CCCCC1	2	6	3	57*	6	2	55*
COc1ccc(N=C2NC(=O)/C(=C\c3ccco3)S2)cc1	8	-7	-1	7	-2	1	nt
CCCCCCCCCCCC1=C(O)C(=O)C=C(O)C1=O	13	nt	16	53*	nt	19	40*
C#CCNc1cc(-c2ccccc2)nc2ncnn12	3	-5	3	-31	1	5	nt
O=C(COC(=O)c1ccc(Br)o1)NC1CCCCC1	8	-5	0	17	-13	3	nt
COc1cc(C(=O)NNC(=S)NC(=O)c2ccc(F)cc2)cc(OC)c1OC	7	6	9	51*	-4	5	23
Cc1cccc(C(=O)N2c3ccccc3C(=O)OC2c2ccc3c(c2)OCO3)c1 (centres undefined)	-1	1	4	31*	4	4	34*
Nc1ccc(C(=O)OCc2nc3ccccc3[nH]2)cc1	6	-5	3	88*	1	8	79*
SMILES	pPAFAH inh	ARFGAP1 inh	PAFAH1B2 inh	PAFAH2 inh	ASAP1 inh	PAFAH1B3 inh	PAFAH2 confirm
COc1ccccc1/C=N/OC(=O)c1ccc(F)cc1	5	-4	7	77*	-4	5	64*
O=C1CCCC/C=C\C[C@H](CC(=O)N(CCO)Cc2ccccc2)C(=O)N[C@@H](c2ccccc2)CO1	6	-3	4	48*	-27	7	33*
O=C(NC12CC3CC(CC(C3)C1)C2)c1cncc(O)c1	3	-2	22	38*	-3	18	20
Cc1cc(NC(=O)COC(=O)c2ccccc2NCCO)no1	6	2	7	6	18	10	nt
CCOc1cc(C(=O)OCC(=O)Nc2cc(C)on2)ccc1OCC(C)C	0	13	0	33*	3	7	29
COC(=O)c1noc(C)c1-c1ccnn1C(=O)c1ccc(C)cc1	-3	-3	-3	54*	-7	6	33*
Cc1ccc(CN(C)C(=O)CCNC(=O)c2ccc(Cl)cc2)o1	nt	2	nt	nt	10	nt	nt
COc1cc2cc(CCO)oc(=O)c2cc1OC	-2	-43	-5	-4	-6	0	nt
Cc1c(Br)c(=O)oc2c(Br)c(O)ccc12	1	0	2	4	1	7	nt
O=C(O/N=C1\CCS(=O)(=O)c2sccc21)C1CC1	7	12	-1	81*	7	2	84*
Cc1cccc(C)c1NC(=O)COC(=O)c1ccc2c(c1)OCO2	5	-3	2	28	9	-4	nt
COc1cc(/C=C/C(=O)OCC(=O)Nc2ccc([N+](=O)[O-])cc2)ccc1O	6	5	1	78*	4	5	81*
Cc1cc(C)cc(NC(=O)COC(=O)c2ccc3c(c2)OCCO3)c1	1	0	1	72*	9	5	77*
CSCCC(NC(=O)c1ccccc1Cl)C(=O)Nc1ccncc1 (centres undefined)	nt	-9	1	1	-15	3	nt
CC1=NN2C(=N)/C(=C\c3ccc(SCc4ccccc4)o3)C(=O)N=C2S1	14	-3	19	32*	5	4	33*
COc1ccc(OC)c(NC(=O)C2(C)CCN2Cc2ccc(OC)c3ccccc23)c1 (centres undefined)	nt	-9	nt	nt	-12	nt	nt
COc1ccc(S(=O)(=O)NC(=O)C2(C)CCN2C(=O)CC2CCCCC2)cc1OC (centres undefined)	nt	-3	nt	nt	-6	nt	nt
O=C(COC(=O)c1cccs1)Nc1ccccc1[N+](=O)[O-]	2	1	3	75*	-2	-3	68*

Compound activity as filed in PubChem BioAssay.
